Structures are written as SMILES.

The nature of this series: Toxicity liver stage against HepG2, at 10uM. Type of series: cell-based. Further details: test concentration 10 uM, cell line HepG2-A16-CD81EGFP. The note with it: human, HepG2-A16-CD81EGFP cells; read-out: INHIBITION
An outline of the steps: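 Uninfected HepG2-A16-CD81EGFP cells, 3 × 10^3 per well, 1536-well, plated on prespotted compound at 10 μM final, parasite-free screening media added to match infected plates; puromycin 10 μM positive, DMSO 0.5% negative; run in parallel with 48 h PbLuc assay at 37 °C, 5% CO2; viability by CellTiter-Glo luminescence, normalized to controls.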
Regarding `CC1(C)Oc2ccc(S(=O)(=O)NCCCn3ccnc3)cc2NC1=O`, the cytotoxicity at 10 µM was 14.5%.

Take `CCN(CC)CCNCC1CCOC(C)(C)C1` (stereo not drawn): the cytotoxicity at 10 µM was -6.87%.

For `CC(C)(C)OCC1CN(CC2CC2)S(=O)(=O)c2cnccc2O1` (stereo not drawn), the cytotoxicity at 10 µM was -1.16%.

Turning to `COCCNC(=O)Cn1ccc2ccc(F)cc21`, the cytotoxicity at 10 µM stood at 2.14%.

On to `CC(=O)Nc1ccc(OCc2noc(C(=O)N3CCCCC3)n2)cc1`, for which the cytotoxicity at 10 µM is -3.68%.

For the molecule `O=C(CCc1nc2cccnc2[nH]1)Nc1ccc2c(c1)OCC(=O)N2`, the cytotoxicity at 10 µM was 6.78%.

As for `COc1ccccc1OCC(=O)NCC(O)(c1cccs1)C1CC1` (stereo not drawn), the cytotoxicity at 10 µM was -5%.

Turning to `COC1CCN(C(=O)CCn2ccc(=O)[nH]c2=O)CC1`, the cytotoxicity at 10 µM is -4.73%.

Consider `COc1cc(N2C[C@H]3CN(CCN4CCCC4)C(=O)[C@H]3C2)ncn1`, for which the cytotoxicity at 10 µM turned out to be 12.7%.

As to `Cn1cc(CN2C[C@@H]3COC[C@]3(C(=O)N3CCCO3)C2)cn1`, the cytotoxicity at 10 µM came out at 12.1%.

On to `O=S(=O)(NC1=NCN(CCc2cccs2)CN1)c1ccc(Cl)cc1`, for which the cytotoxicity at 10 µM is -2.03%.

Regarding `O=C(CSC1CCc2ccccc2NC1=O)NCCO` (stereo not drawn), the cytotoxicity at 10 µM is 5.52%.

For `CC(C)CN1C[C@@H]2CN(C(=O)[C@H]3CCCO3)C[C@@H]2C1=O`, the cytotoxicity at 10 µM worked out at 6.03%.

As to `CC[C@H]1NCCC[C@]12CCC(=O)N2Cc1ccncc1`, the cytotoxicity at 10 µM was found to be 6.29%.

Consider `O=C(NCc1cnc2n1CCN(CC1CC1)CC2)C1CCC1`, for which the cytotoxicity at 10 µM was -12.9%.

On to `COCCN1CCC2(CCN(Cc3nccs3)CC2)C1=O`, for which the cytotoxicity at 10 µM is -4.36%.

Take `CC(C)NC(=O)c1nn(C)c(NC(=O)Cc2ccccc2)c1F`: the cytotoxicity at 10 µM was -1.73%.

Regarding `CCn1nc(C)c2nc(C(C)C)nc(NCCOC)c21`, the cytotoxicity at 10 µM came out at 6.3%.

Consider `Cc1nccn1[C@@H]1CC[C@@H](N(C)S(=O)(=O)c2cccc(F)c2)[C@H]1O`, for which the cytotoxicity at 10 µM was -2.4%.

Take `CC(C(N)=O)n1nc(-c2cccs2)cc(N)c1=O` (stereo not drawn): the cytotoxicity at 10 µM came out at 6.44%.

For `O=C(NCC1CCOCC1)c1cc(-c2ccncc2)c2cnccc2n1`, the cytotoxicity at 10 µM is -0.762%.

Consider `Cn1ccc(NC(=O)CN2CCC(Oc3cnccn3)CC2)n1`, for which the cytotoxicity at 10 µM is 4.3%.

Turning to `CN1CCC(c2[nH]ncc2S(C)(=O)=O)CC1`, the cytotoxicity at 10 µM is -7.06%.

As for `CCCC(=O)N1CCC(c2cc[nH]n2)C1` (stereo not drawn), the cytotoxicity at 10 µM stood at 1.2%.

For the molecule `Cc1cnc(C(=O)N(C)[C@@H]2CCC[C@@H](Oc3ccccc3)[C@@H]2O)cn1`, the cytotoxicity at 10 µM is -15.3%.

For the molecule `CNC(=O)c1ccc(C2CCCN(C(=O)c3c(C)noc3C)C2)nc1` (stereo not drawn), the cytotoxicity at 10 µM is -9.88%.

On to `O=C(N1CCCCC1)N1CCCC(c2ncncc2-c2ccncc2)C1` (stereo not drawn), for which the cytotoxicity at 10 µM is -32.1%.

Take `CCCC(=O)N1CCC(c2nc(O)c3c(n2)CCN(C2CCCC2)C3)C1` (stereo not drawn): the cytotoxicity at 10 µM worked out at 9.34%.

On to `CC(=O)N1CCCC1c1cccc(Oc2ccccc2F)n1` (stereo not drawn), for which the cytotoxicity at 10 µM is -2.53%.

For the molecule `O=C(c1cnccn1)N1CCC(Cc2cnc3[nH]ccc3c2)CC1`, the cytotoxicity at 10 µM is -18.6%.

On to `CN1CCN(C2CCN(CC(O)c3ccccc3F)CC2)C1=O` (stereo not drawn), for which the cytotoxicity at 10 µM was -0.275%.

Turning to `CC(c1nc(C2CC2)no1)N1CCc2c(ncn2C2CC2)C1` (stereo not drawn), the cytotoxicity at 10 µM was -2.52%.

As for `CC(C)CN1CCC(NC(=O)NCCC(=O)NCc2ccccc2)CC1`, the cytotoxicity at 10 µM worked out at 1.64%.

Turning to `NC(=O)C1CCN(C(=O)NCc2ccccc2Cn2ccnc2)CC1`, the cytotoxicity at 10 µM is -0.302%.

Consider `CC(C)CN(Cc1nnc(-c2ccco2)o1)CC(C)C`, for which the cytotoxicity at 10 µM was determined as 0.0773%.

For the molecule `COc1ccc(CNC(=O)N2CCOCC2C2CC2)c(C)c1` (stereo not drawn), the cytotoxicity at 10 µM was determined as 4.54%.

`Cc1cc(CN2CCN(C(C)c3nc(C(C)C)no3)CC2)no1` (stereo not drawn): the cytotoxicity at 10 µM stood at 3.29%.

As to `CC(=O)NCCc1ccc(S(=O)(=O)N(C)C(C)C(C)(C)C)s1` (stereo not drawn), the cytotoxicity at 10 µM is -3.58%.

Take `CC(=O)N1CCN(CCNS(=O)(=O)c2cc(F)ccc2C)CC1`: the cytotoxicity at 10 µM is 5.42%.

For `CC(C)c1nnc2n1CC(CNCc1ccc3c(c1)OCCO3)CC2` (stereo not drawn), the cytotoxicity at 10 µM is -5.92%.

Regarding `O=S(=O)(NCCCN1CC=CC1)c1cncc(Cl)c1`, the cytotoxicity at 10 µM is -6.38%.

`CSc1ccc(NCc2csc(CS(C)(=O)=O)n2)cc1F`: the cytotoxicity at 10 µM is -9.99%.

As to `Cn1nnc2cc(C(=O)NS(=O)(=O)c3ccc(F)cc3)ccc21`, the cytotoxicity at 10 µM was 5.46%.

Consider `O=C(c1ccc(N2CCCC2)nc1)N1CCCC(c2nccs2)C1` (stereo not drawn), for which the cytotoxicity at 10 µM was 15.4%.

For the molecule `COCCNC(C)c1ccc(-c2cccnc2)cc1` (stereo not drawn), the cytotoxicity at 10 µM worked out at 2.7%.

Take `COCCN1CCN(CC(O)c2ccc(C(F)(F)F)cc2)CC1` (stereo not drawn): the cytotoxicity at 10 µM is -10.7%.

In the case of `COc1ccccc1N1CCC(CNS(=O)(=O)c2c(C)nn(C)c2C)C1` (stereo not drawn), the cytotoxicity at 10 µM is -21.8%.

`CC(=O)NCCC(=O)NC1(c2ccc(Cl)c(Cl)c2)CC1`: the cytotoxicity at 10 µM was found to be 7.49%.

As for `CSC(C)(C)CNC(=O)NCc1cccc(-n2ccnc2)c1`, the cytotoxicity at 10 µM was determined as 32.9%.

As to `N#Cc1ccc(CNC(=O)NCCC(=O)NC2CCCC2)c(F)c1`, the cytotoxicity at 10 µM stood at 3.79%.

Regarding `O=C(C1CCCc2[nH]ncc21)N1CCCC1` (stereo not drawn), the cytotoxicity at 10 µM was determined as 8.53%.

As to `CCc1nc(CN(C)CC2CCN(CCO)CC2)no1`, the cytotoxicity at 10 µM was -9.68%.

As to `Cc1noc(C(C)N2CCN(CCC(=O)N3CCCCC3)CC2)n1` (stereo not drawn), the cytotoxicity at 10 µM is -9.24%.

In the case of `CC[C@@H](C)[C@@H](N)C(=O)Nc1cccc(-c2cnc(N)nc2)c1`, the cytotoxicity at 10 µM is 0.942%.

Turning to `O=C(O)[C@H]1C[C@@H](C(=O)NCc2ccncc2)CN(Cc2ccccc2)C1`, the cytotoxicity at 10 µM is -138%.

Turning to `Cc1cnc(C(=O)N2CC(=O)N(c3ccccc3Cl)CC2C)cn1` (stereo not drawn), the cytotoxicity at 10 µM was -8.23%.

Take `Cc1ccccc1C(=O)NC[C@@H]1CCN(C(=O)c2cccn2C)C[C@H]1O`: the cytotoxicity at 10 µM is -45.3%.

For the molecule `CN1CCCC(CCC(=O)NCCCn2ncc3ccccc32)C1` (stereo not drawn), the cytotoxicity at 10 µM amounted to 2.39%.

`Cc1cc2ccccc2n1CCC(=O)N1CCCC1Cn1cccn1` (stereo not drawn): the cytotoxicity at 10 µM was found to be 2.15%.

With `COc1cc(NC(=O)NCc2ccccn2)cc(OC)c1`, the cytotoxicity at 10 µM is -4.13%.

Take `CCc1cccc(OCCCN(C)C(=O)CN2CCNC2=O)c1`: the cytotoxicity at 10 µM is -2.48%.

Turning to `Cc1ccccc1CC(=O)N1CCc2c(ncnc2N2CCOCC2)C1`, the cytotoxicity at 10 µM is -3.39%.

Consider `CNC(=O)c1nc(CN2CCOC(CCCC(C)C)C2)no1` (stereo not drawn), for which the cytotoxicity at 10 µM was -2.25%.

For the molecule `CC(C)n1ccnc1C1CCN(C(=O)C2COc3ccccc3O2)CC1` (stereo not drawn), the cytotoxicity at 10 µM was -8.28%.

Consider `COc1ccc2c(c1)OCC(CNC(=O)c1ccc(=O)n(C)c1)C2` (stereo not drawn), for which the cytotoxicity at 10 µM was -11.2%.

In the case of `Cc1nn(C)cc1-c1cc(C(F)(F)F)n(CCCN)n1`, the cytotoxicity at 10 µM is -6.25%.

For the molecule `O=C(NCCn1nc2ccccn2c1=O)c1scnc1Cl`, the cytotoxicity at 10 µM is -13.9%.

`CCC1c2ccsc2CCN1C(=O)NCc1cccnc1N(C)C` (stereo not drawn): the cytotoxicity at 10 µM is -17.4%.

For the molecule `Cc1nc(C2CCCN2C(=O)c2cc3c(s2)CCC3)no1` (stereo not drawn), the cytotoxicity at 10 µM was -6.82%.

Take `CC(NC(=O)N1CCC(n2cncn2)CC1)c1ccc(F)cc1` (stereo not drawn): the cytotoxicity at 10 µM was -3.66%.

Consider `c1ncn(CC2CN(Cc3ccc4c(c3)OCCO4)CCO2)n1` (stereo not drawn), for which the cytotoxicity at 10 µM was -0.282%.

Take `CS(=O)(=O)c1ccc(CNC(=O)N2CCC(CO)CC2)cc1`: the cytotoxicity at 10 µM is -11.6%.

For the molecule `Cc1cnn(CC2CCCN2Cc2noc(CC(C)C)n2)c1` (stereo not drawn), the cytotoxicity at 10 µM was -5.04%.

As for `Cc1ccccc1CC(C)NC(=O)Nc1cnn(CC(N)=O)c1` (stereo not drawn), the cytotoxicity at 10 µM was -11.5%.

Turning to `Cc1nn(C)c(N(C)C)c1CNCc1ccnc(N2CCOCC2)c1`, the cytotoxicity at 10 µM is -13%.

Turning to `COc1ccc(OC)c(C(=O)N(C)Cc2ncc(C)c(OC)c2C)c1`, the cytotoxicity at 10 µM was -4.3%.

Turning to `CC(C)c1nc(C2CCCN2Cc2ccno2)no1` (stereo not drawn), the cytotoxicity at 10 µM is -6.85%.

In the case of `O=C(C1CCCC1)N1CCN(Cc2nc(-c3ccco3)no2)CC1`, the cytotoxicity at 10 µM is -7.84%.

In the case of `Cc1ccc(C(CNC(=O)NCc2cc[nH]n2)N2CCOCC2)o1` (stereo not drawn), the cytotoxicity at 10 µM is -8.78%.

For `CCC1CN(CC(=O)Nc2sccc2C#N)CCO1` (stereo not drawn), the cytotoxicity at 10 µM was -9.29%.

Consider `CCn1cnnc1C1CCN(C(=O)c2cnc(C3CC3)s2)CC1`, for which the cytotoxicity at 10 µM was -7.59%.

For the molecule `Cn1c(C2CC2)nc2c1CCN(CC(=O)Nc1nncs1)C2`, the cytotoxicity at 10 µM is -6.44%.

As to `COc1ccc(CNCC(C)Oc2ccccn2)cc1Cl` (stereo not drawn), the cytotoxicity at 10 µM was 7.36%.

As to `CN1CC(=O)N(c2ccccc2)CC12CCN(C(=O)c1cccs1)C2` (stereo not drawn), the cytotoxicity at 10 µM is -79.3%.

With `Cn1cc(C[C@H]2[C@H](N3CCOCC3)CCN2C(=O)c2ccco2)cn1`, the cytotoxicity at 10 µM was determined as 2.44%.

As to `Cn1cc(CN2CC[C@H](O)[C@@H]2Cc2ccccc2)cn1`, the cytotoxicity at 10 µM is -73%.

Take `Cc1noc(C)c1CN1CC[C@H]2OCC[C@@]2(C(=O)NC2CCCC2)C1`: the cytotoxicity at 10 µM is -75.7%.

As for `Cc1ccoc1C(=O)N1CCn2nnc(COc3cccnc3)c2C1`, the cytotoxicity at 10 µM is -82.5%.

In the case of `c1cc(CN2CCCC23CCCN(Cc2ccoc2)C3)ccn1` (stereo not drawn), the cytotoxicity at 10 µM stood at 2.25%.

In the case of `Cc1csc2nc3n(c(=O)c12)CCN(Cc1c[nH]cn1)CC3`, the cytotoxicity at 10 µM is -18.8%.

For the molecule `CN1C(=O)CCCC12CCCN(Cc1nccs1)C2` (stereo not drawn), the cytotoxicity at 10 µM was 11.4%.

Take `Cn1cc(CN2CCOCC3(C2)CN(c2ccccc2)C(=O)CO3)cn1` (stereo not drawn): the cytotoxicity at 10 µM worked out at 0.436%.

Consider `C[C@H](N)Cn1nc(-c2cccs2)oc1=O`, for which the cytotoxicity at 10 µM is -1.94%.

Take `CN(C)C(=O)CN1C(=O)CCC12CCN(Cc1ccc(F)cc1)CC2`: the cytotoxicity at 10 µM is 7.8%.

In the case of `c1nc2c(c(NC3CCC3)n1)CCNCC2`, the cytotoxicity at 10 µM is -1.28%.

With `Cn1cncc1CN1CCC2(CCCN2c2ncccn2)CC1`, the cytotoxicity at 10 µM stood at 9.37%.

Consider `NC(=O)c1cccc(CNCC=Cc2ccccc2)c1`, for which the cytotoxicity at 10 µM was found to be 5.62%.

In the case of `CN(CCCOc1ccccc1Cl)C(=O)CN1C[C@H]2CC[C@@H](CC1=O)N2`, the cytotoxicity at 10 µM is -11.9%.

The values above are taken from ChEMBL document CHEMBL4513216, “Probing the Open Global Health Chemical Diversity Library for Multistage-Active Starting Points for Next-Generation Antimalarials” (ACS Infect Dis, 2020).
